Laboratory results reported in ChEMBL document CHEMBL3868592, “Analogues of Marine Guanidine Alkaloids Are in Vitro Effective against Trypanosoma cruzi and Selectively Eliminate Leishmania (L.) infantum Intracellular Amastigotes” (J Nat Prod, 2016).
The source made the active and inactive calls. No cut-off for these calls is given here.

Columns and labels:
[1] = Selectivity index, ratio of CC50 for mouse NCTC-929 cells to IC50 for Trypanosoma cruzi Y trypomastigote form infected in monkey LLC-MK2 cells; format: functional
[2] = system: Trypanosoma cruzi; assay: Potency index, ratio of benznidazole IC50 to compound IC50 for Trypanosoma cruzi Y trypomastigote forms infected in monkey LLC-MK2 cells; format: functional
[3] = system: Leishmania infantum; assay: Antileishmanial activity against Leishmania infantum MHOM/BR/1972/LD promastigote forms […] assessed as reduction in parasite viability after 48 hrs by MTT assay; format: functional
How it was run: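 Late-growth-phase promastigotes (passage 5) seeded at 1×10^6/well in M-199. Compounds dissolved in DMSO, tested up to 100 μM, 48 h at 24 °C. Viability by MTT, OD 570 nm, against drug-free (100%) and cell-free blank wells; 0.5% DMSO control. IC50 from sigmoidal dose-response curves; ≥2 independent assays.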

[4] = Cytotoxicity against mouse NCTC-929 cells assessed as decrease in cell viability after 48 hrs by MTT assay; format: toxicity
How it was run: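 NCTC clone 929 murine cells seeded at 6×10^4/well. Compound up to 150 μM for 48 h at 37 °C, 5% CO2. Viability read by MTT. CC50 from sigmoidal dose-response; mean of at least two independent experiments.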

[5] = system: Leishmania infantum; assay: Antileishmanial activity against Leishmania infantum MHOM/BR/1972/LD amastigote forms infected in BALB/c mouse peritoneal macrophages assessed as reduction in parasite viability after 120 hrs by giemsa staining based light microscopy; format: functional
How it was run: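 BALB/c peritoneal macrophages seeded at 1×10^5/well for 24 h, then infected with hamster spleen-derived amastigotes (1:10 macrophage:amastigote, 24 h, 37 °C, 5% CO2). Compound exposure for 120 h, highest 100 μM. Cells MeOH-fixed and Giemsa-stained; infected macrophages counted out of 400 cells. IC50 from sigmoidal dose-response; at least two independent assays.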

[6] = system: Trypanosoma cruzi; assay: Antitrypanosomal activity against Trypanosoma cruzi Y trypomastigote forms infected in monkey LLC-MK2 cells assessed as reduction in parasite viability after 24 hrs by resazurin assay; format: functional, cell-based; conditions: LLC-MK2, 24 h
How it was run: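 Y-strain trypomastigotes from LLC-MK2 cultures seeded at 1×10^6/well in RPMI-1640. Compounds up to 150 μM, 24 h at 37 °C, 5% CO2. Viability by resazurin (0.011% in PBS), read at 570 nm against drug-free and cell-free wells; 0.5% DMSO control. IC50 by sigmoidal dose-response curve fitting.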

[7] = Selectivity index, ratio of CC50 for mouse NCTC-929 cells to IC50 for Leishmania infantum MHOM/BR/1972/LD amastigote forms infected in BALB/c mouse macrophages; format: functional
[8] = system: Leishmania infantum; assay: Induction of mitochondrial membrane potential loss in Leishmania infantum MHOM/BR/1972/LD promastigote form at 34 uM incubated for 60 mins by rhodamine-123 dye based fluorimetric assay; format: functional
How it was run: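 Promastigotes (2×10^6/mL) in HBSS-glucose exposed to compound for 60 min at 25 °C. Rhodamine-123 (0.3 μg/mL) then added, cells washed and resuspended in HBSS-Glc, and fluorescence read at ex 485/em 520 nm. Sodium azide 10 mM as positive control; background, DMSO and untreated controls included. Triplicates.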

[9] = system: Leishmania infantum; assay: Induction of plasma membrane permeability in Leishmania infantum MHOM/BR/1972/LD promastigote form assessed as increase in fluorescence intensity at 34 uM measured every 20 mins for 60 mins by SYTOX green dye based fluorimetric assay relative to control; format: functional
How it was run: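 Late-growth-phase promastigotes (passage 7) washed in PBS, seeded at 2×10^6/well and loaded with 1 μM SYTOX Green for 15 min at 24 °C. Compound added; fluorescence (ex 485/em 520 nm) read every 20 min over 60 min. 0.1% Triton X-100 defined maximal permeabilization. Background, DMSO, untreated and cell-free controls included. Triplicates.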

[10] = system: Peritoneal macrophage; assay: Antiinflammatory activity in BALB/c mouse peritoneal macrophages co-cultivated with splenocytes assessed as decrease in INF-gamma release at 15 uM after 48 hrs by flow cytometric analysis; format: functional
How it was run: (§1)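 Peritoneal macrophages from BALB/c mice seeded at 1.5×10^5 cells/well; after 24 h, infected where applicable with L. infantum spleen-derived amastigotes at 1:10 (macrophage:amastigote). After 24 h, cocultured where applicable with splenocytes at 6:1. Compound added for 48 h. Supernatant cytokines quantified with an inflammatory cytometric bead array by flow cytometry. Sham-treated infected macrophages served as reference.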

[11] = system: Peritoneal macrophage; assay: Antiinflammatory activity in BALB/c mouse peritoneal macrophages infected with Leishmania infantum MHOM/BR/1972/LD amastigote form cocultivated with splenocytes assessed as decrease in INF-gamma release at 15 uM after 48 hrs by flow cytometric analysis; format: functional; how it was run: as §1
[12] = system: Splenocyte; assay: Antiinflammatory activity in splenocytes (unknown origin) assessed as decrease in MCP1 release at 15 uM after 48 hrs by flow cytometric analysis; format: functional, cell-based
[13] = system: Leishmania infantum; assay: Induction of ROS generation in Leishmania infantum MHOM/BR/1972/LD promastigote form at 34 uM incubated for […] by H2DCF-DA probe based fluorimetric assay relative to untreated control; format: functional
How it was run: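 Promastigotes (2×10^6/well) washed in HBSS and exposed to compound for 60 min. H2DCFDA (5 μM) then added for 15 min. Fluorescence read at ex 485/em 520 nm. Sodium azide 10 mM as positive control; background, DMSO, untreated and cell-free controls included. Triplicates.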

Compound | Ratio CC50/IC50 [1] | Ratio IC50 [2] | IC50 [3] [µM] | CC50 at 48 h [4] [µM] | IC50 [5] [µM] | IC50 [6] [µM] | Ratio CC50/IC50 [7] | Activity [8] [%] | Activity [9] [%] | Activity [10] | Activity [11] | Activity [12] | Activity [13] [%]
CCCCCCCCCCCC(=O)OCCCC[C@H]1C[C@H]2CC[C@H]3C[C@@H](C)[NH+]=C(N1)N23.F[B-](F)(F)F | 19 | 4 | 48 | 57 | > 100 | 4 |  |  |  |  |  |  | 
CC(C)=CCC/C(C)=C/CNC(=N)N.Cl | 3 |  | 9 | 116 | 19 | 35 | 6 |  |  |  |  |  | 
C1CC[C@]2(C[C@H]3CC[C@H]4C[C@@]5(CCCCO5)[NH+]=C(N2)N34)OC1.F[B-](F)(F)F |  |  | > 100 | > 150 | 8 | > 100 | >19 |  |  |  |  |  | 
C[C@H](O)CCCCC[C@@H]1C[C@H]2CC[C@H]3C[C@@H](C)NC(=[NH+]1)N23.F[B-](F)(F)F |  |  | > 100 | > 150 | 49 | > 100 | >3 |  |  |  |  |  | 
CCCCCC(=O)OCCCC[C@H]1C[C@H]2CC[C@H]3C[C@@H](C)[NH+]=C(N1)N23.F[B-](F)(F)F | >7 |  | 109 | > 150 | > 100 | 22 |  |  |  |  |  |  | 
CCCCCCCCCCCCCCCCOP(=O)([O-])OCC[N+](C)(C)C [MILTEFOSINE] |  |  |  | 122 | 17 |  | 7 |  |  |  |  |  | 
C[C@@H]1C[C@@H]2CC[C@@H]3C[C@H](CCCCO)NC(=N1)N32 |  |  | > 100 | > 150 | > 100 | > 100 |  |  |  |  |  |  | 
CCCCCCCCC[C@@H]1C[C@@H]2CC[C@H]3C(C(=O)O)[C@@H](C)N=C(N1)N23.O=C(O)C(F)(F)F (single isomer, unassigned; 15) | 0.9 |  | 57 | 70 | 24 | 79 | 3 |  |  |  |  |  | 
O=C(Cn1ccnc1[N+](=O)[O-])NCc1ccccc1 [BENZNIDAZOLE] | >9 |  |  | > 150 |  | 16 |  |  |  |  |  |  | 
CCCC(=O)OCCCC[C@H]1C[C@H]2CC[C@H]3C[C@@H](C)[NH+]=C(N1)N23.F[B-](F)(F)F | >2 |  | > 100 | > 150 | > 100 | 49 |  |  |  |  |  |  | 
CCCCCCCCCc1cc(CCCO)nc(N)n1 | 5 |  | 42 | 42 | 5 | 8 | 8 |  |  |  |  |  | 
C=CCOC(=O)C1=C(CCCCC[C@@H](C)O[Si](C(C)(C)C)(C(C)(C)C)C(C)(C)C)NC2=[N+]3[C@H](CC[C@@H]13)C[C@H](C)N2.CC(=O)[O-] | 2 | 17 | > 100 | 2 | 0.8 | 0.9 | 3 |  |  |  |  |  | 
CCCCCCCCCC(=O)OCCCC[C@H]1C[C@H]2CC[C@H]3C[C@@H](C)[NH+]=C(N1)N23.F[B-](F)(F)F | 28 | 4 | 59 | 84 | > 100 | 4 |  |  |  |  |  |  | 
C[C@@H]1C[C@@H]2CC[C@@H]3C[C@H](CCCCO[Si](C(C)(C)C)(C(C)(C)C)C(C)(C)C)NC(=[NH+]1)N32.F[B-](F)(F)F | 16 |  | 7 | 65 | 18 | 4 | 4 |  |  |  |  |  | 
CC(=O)OCCCC[C@H]1C[C@H]2CC[C@H]3C[C@@H](C)[NH+]=C(N1)N23.F[B-](F)(F)F | >2 |  | > 100 | > 150 | > 100 | 88 |  |  |  |  |  |  | 
CCCCCCCC(=O)OCCCC[C@H]1C[C@H]2CC[C@H]3C[C@@H](C)[NH+]=C(N1)N23.F[B-](F)(F)F | 12 |  | 53 | 100 | > 100 | 8 |  |  |  |  |  |  | 
C[C@@H]1CCC[C@]2(CCN3CC[C@]4(CCC[C@@H](C)O4)NC3=N2)O1 |  |  | > 100 | > 150 | > 100 | > 100 |  |  |  |  |  |  | 
CCCCCCCCC[C@@H]1C[C@@H]2CC[C@H]3C(C(=O)O)[C@@H](C)N=C(N1)N23 (single isomer, unassigned; 16) | 0.9 |  | 47 | 60 | > 100 | 69 |  |  |  |  |  |  | 
F[B-](F)(F)F.c1ccc([C@@H]2C[C@@H]3CC[C@@H]4C[C@H](c5ccccc5)NC(=[NH+]2)N43)cc1 | 5 |  | 34 | 45 | 2 | 9 | 20 | 70 | 10 | Active | Active | Active | 60
